Key:
[1] = target: Serine/threonine-protein kinase/endoribonuclease IRE1 (Homo sapiens) (UniProt O75460); experiment: Inhibition of human recombinant IRE1 at 500 nM in presence of ATP by radiometric assay relative to control
[2] = target: Dual specificity mitogen-activated protein kinase kinase 1 (Homo sapiens) (UniProt Q02750); experiment: Inhibition of human recombinant MAP2K1 at 500 nM related to control ULK1
[3] = target: Ribosomal protein S6 kinase alpha-2 (Homo sapiens) (UniProt Q15349); experiment: Inhibition of human recombinant RSK3 at 500 nM related to control ULK1
Ribosomal protein S6 kinase alpha-2 (Homo sapiens), sequence (Q15349 whole entry): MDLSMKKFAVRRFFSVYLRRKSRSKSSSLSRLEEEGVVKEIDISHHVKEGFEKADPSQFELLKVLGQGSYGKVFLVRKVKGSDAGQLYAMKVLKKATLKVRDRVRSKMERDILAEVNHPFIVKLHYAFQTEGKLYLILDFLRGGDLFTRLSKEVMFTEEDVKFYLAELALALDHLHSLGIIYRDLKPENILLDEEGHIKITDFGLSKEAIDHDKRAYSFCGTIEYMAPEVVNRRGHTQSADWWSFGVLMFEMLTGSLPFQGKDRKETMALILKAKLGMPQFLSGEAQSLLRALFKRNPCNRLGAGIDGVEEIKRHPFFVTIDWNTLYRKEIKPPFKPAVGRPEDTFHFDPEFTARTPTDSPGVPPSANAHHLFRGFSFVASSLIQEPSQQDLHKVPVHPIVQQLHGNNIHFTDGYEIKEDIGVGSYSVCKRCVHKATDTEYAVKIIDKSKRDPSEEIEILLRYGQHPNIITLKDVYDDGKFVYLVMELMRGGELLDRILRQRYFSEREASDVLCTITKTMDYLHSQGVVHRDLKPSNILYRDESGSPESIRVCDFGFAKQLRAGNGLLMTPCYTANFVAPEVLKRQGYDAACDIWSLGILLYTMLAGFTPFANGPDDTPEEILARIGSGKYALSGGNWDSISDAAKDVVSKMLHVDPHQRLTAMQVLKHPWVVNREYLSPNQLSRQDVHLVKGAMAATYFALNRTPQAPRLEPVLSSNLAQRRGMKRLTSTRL

[4] = target: Tyrosine-protein kinase receptor UFO (Homo sapiens) (UniProt P30530); experiment: Inhibition of human recombinant AXL at 15 nM in presence of ATP by radiometric assay relative to control
How it was run: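 Panel of 327 recombinant human kinases, each assayed in vitro by radiometric activity assay in duplicate at a single inhibitor concentration per compound, chosen with reference to its ULK1 inhibition. Activity remaining was expressed as percent of vehicle control, and percent inhibition was calculated as 100 minus percent activity remaining.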

[5] = target: Dual specificity tyrosine-phosphorylation-regulated kinase 1B (Homo sapiens) (UniProt Q9Y463); experiment: Inhibition of human recombinant DYRK1B at 15 nM in presence of ATP by radiometric assay relative to control
Dual specificity tyrosine-phosphorylation-regulated kinase 1B (Homo sapiens), sequence (Q9Y463 whole entry, looked up): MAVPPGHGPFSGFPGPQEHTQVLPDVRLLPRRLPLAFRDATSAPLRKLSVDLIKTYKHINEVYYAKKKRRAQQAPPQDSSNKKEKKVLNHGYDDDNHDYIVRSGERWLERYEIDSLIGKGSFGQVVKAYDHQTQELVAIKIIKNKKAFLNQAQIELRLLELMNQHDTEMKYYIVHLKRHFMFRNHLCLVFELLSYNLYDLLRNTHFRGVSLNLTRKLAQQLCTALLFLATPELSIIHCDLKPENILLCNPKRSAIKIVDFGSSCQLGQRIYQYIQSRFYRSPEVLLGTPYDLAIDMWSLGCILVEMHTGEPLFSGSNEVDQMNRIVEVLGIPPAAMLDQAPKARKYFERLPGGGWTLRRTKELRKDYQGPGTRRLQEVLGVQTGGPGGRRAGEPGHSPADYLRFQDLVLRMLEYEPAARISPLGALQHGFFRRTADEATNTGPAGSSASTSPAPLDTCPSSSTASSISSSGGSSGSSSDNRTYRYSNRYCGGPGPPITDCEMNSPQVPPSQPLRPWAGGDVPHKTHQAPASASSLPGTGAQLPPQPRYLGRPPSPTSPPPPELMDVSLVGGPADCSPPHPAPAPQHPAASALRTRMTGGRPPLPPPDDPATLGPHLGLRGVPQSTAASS

[6] = target: Mitogen-activated protein kinase kinase kinase 9 (Homo sapiens) (UniProt P80192); experiment: Inhibition of human recombinant MLK1 at 15 nM in presence of ATP by radiometric assay relative to control
Mitogen-activated protein kinase kinase kinase 9 (Homo sapiens), sequence (P80192 whole entry, looked up): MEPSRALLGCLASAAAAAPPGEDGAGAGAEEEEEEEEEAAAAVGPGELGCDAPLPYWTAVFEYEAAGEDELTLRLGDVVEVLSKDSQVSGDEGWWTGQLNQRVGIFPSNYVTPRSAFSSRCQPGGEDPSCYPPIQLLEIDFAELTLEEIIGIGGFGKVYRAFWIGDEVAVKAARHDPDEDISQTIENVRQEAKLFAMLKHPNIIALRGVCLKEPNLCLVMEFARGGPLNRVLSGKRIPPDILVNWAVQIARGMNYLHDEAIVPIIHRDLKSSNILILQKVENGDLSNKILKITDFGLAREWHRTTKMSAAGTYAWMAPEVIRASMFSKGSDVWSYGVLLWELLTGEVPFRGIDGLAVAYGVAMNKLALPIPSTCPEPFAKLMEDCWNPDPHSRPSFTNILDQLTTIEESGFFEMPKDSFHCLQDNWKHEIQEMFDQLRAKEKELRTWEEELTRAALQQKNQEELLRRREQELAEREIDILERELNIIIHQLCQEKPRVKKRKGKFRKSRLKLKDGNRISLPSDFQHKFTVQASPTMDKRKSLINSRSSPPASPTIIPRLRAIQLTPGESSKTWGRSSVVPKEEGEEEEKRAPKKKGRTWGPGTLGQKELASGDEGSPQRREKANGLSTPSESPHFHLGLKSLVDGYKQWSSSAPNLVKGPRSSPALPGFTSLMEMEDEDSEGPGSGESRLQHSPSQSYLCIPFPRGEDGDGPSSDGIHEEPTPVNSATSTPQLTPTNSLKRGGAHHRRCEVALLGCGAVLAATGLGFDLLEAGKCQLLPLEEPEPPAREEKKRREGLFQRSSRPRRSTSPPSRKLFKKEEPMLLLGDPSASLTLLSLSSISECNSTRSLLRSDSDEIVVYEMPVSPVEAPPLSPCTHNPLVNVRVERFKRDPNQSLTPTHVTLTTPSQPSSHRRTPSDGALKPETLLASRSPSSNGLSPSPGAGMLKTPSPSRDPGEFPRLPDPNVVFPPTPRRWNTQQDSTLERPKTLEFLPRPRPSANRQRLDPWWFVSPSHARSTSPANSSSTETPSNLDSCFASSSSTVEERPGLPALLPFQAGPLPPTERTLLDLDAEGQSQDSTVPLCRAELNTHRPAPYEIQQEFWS

[7] = target: cAMP-dependent protein kinase catalytic subunit alpha (Homo sapiens) (UniProt P17612); experiment: Inhibition of human recombinant PKACalpha at 15 nM in presence of ATP by radiometric assay relative to control
[8] = target: Angiopoietin-1 receptor (Homo sapiens) (UniProt Q02763); experiment: Inhibition of human recombinant Tie2 at 15 nM in presence of ATP by radiometric assay relative to control
Angiopoietin-1 receptor (Homo sapiens), sequence (Q02763 whole entry): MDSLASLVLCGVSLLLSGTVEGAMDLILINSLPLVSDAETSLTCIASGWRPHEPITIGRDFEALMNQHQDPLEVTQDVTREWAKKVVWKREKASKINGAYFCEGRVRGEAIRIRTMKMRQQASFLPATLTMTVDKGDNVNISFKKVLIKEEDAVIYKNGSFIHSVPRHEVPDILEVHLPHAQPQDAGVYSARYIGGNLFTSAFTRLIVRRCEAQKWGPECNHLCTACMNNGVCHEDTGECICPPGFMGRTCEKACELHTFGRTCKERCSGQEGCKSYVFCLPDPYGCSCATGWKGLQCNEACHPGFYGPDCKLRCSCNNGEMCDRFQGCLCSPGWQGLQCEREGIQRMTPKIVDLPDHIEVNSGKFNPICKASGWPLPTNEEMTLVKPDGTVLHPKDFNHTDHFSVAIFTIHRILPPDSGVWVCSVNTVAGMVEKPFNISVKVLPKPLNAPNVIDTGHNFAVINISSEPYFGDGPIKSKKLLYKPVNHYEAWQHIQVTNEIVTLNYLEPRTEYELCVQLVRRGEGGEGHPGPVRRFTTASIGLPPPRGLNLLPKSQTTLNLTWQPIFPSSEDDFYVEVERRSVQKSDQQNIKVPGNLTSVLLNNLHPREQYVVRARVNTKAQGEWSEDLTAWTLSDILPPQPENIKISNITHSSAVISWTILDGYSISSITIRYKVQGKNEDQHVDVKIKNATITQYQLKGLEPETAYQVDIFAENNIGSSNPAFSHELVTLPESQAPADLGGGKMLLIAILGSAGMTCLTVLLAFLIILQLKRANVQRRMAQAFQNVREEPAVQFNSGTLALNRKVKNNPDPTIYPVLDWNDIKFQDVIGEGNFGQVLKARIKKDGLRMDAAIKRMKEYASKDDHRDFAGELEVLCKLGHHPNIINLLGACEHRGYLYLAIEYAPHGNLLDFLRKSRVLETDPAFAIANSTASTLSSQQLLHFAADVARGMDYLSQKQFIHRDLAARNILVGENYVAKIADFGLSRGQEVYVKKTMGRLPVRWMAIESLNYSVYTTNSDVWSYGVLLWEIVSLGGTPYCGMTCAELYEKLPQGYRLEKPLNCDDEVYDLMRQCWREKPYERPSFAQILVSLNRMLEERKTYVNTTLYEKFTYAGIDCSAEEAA

[9] = target: Calcium/calmodulin-dependent protein kinase type II subunit beta (Homo sapiens) (UniProt Q13554); experiment: Inhibition of human recombinant CaMK2b at 40 nM in presence of ATP by radiometric assay relative to control
Calcium/calmodulin-dependent protein kinase type II subunit beta (Homo sapiens), sequence (Q13554 whole entry): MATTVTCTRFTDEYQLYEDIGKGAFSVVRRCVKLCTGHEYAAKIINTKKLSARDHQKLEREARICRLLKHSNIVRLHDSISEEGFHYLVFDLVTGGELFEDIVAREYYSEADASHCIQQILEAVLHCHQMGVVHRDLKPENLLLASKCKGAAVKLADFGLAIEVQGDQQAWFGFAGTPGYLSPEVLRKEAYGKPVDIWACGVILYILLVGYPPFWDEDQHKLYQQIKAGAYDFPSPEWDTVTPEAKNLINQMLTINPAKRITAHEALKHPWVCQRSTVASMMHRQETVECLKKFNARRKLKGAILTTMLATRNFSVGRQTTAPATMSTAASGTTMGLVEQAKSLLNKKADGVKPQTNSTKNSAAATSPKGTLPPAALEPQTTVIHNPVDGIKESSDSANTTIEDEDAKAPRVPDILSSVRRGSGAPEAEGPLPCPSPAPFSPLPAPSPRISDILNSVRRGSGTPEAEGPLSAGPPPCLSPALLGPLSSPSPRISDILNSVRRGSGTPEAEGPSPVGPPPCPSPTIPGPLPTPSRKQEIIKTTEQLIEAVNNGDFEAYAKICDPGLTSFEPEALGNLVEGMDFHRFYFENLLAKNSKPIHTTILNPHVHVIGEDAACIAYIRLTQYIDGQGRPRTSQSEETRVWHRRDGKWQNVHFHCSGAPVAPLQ

[10] = target: T1, Ephrin type-A receptor 1 (Homo sapiens) (UniProt P21709); experiment: Inhibition of human recombinant EphA1 at 40 nM related to control ULK1
T1 sequence (whole entry): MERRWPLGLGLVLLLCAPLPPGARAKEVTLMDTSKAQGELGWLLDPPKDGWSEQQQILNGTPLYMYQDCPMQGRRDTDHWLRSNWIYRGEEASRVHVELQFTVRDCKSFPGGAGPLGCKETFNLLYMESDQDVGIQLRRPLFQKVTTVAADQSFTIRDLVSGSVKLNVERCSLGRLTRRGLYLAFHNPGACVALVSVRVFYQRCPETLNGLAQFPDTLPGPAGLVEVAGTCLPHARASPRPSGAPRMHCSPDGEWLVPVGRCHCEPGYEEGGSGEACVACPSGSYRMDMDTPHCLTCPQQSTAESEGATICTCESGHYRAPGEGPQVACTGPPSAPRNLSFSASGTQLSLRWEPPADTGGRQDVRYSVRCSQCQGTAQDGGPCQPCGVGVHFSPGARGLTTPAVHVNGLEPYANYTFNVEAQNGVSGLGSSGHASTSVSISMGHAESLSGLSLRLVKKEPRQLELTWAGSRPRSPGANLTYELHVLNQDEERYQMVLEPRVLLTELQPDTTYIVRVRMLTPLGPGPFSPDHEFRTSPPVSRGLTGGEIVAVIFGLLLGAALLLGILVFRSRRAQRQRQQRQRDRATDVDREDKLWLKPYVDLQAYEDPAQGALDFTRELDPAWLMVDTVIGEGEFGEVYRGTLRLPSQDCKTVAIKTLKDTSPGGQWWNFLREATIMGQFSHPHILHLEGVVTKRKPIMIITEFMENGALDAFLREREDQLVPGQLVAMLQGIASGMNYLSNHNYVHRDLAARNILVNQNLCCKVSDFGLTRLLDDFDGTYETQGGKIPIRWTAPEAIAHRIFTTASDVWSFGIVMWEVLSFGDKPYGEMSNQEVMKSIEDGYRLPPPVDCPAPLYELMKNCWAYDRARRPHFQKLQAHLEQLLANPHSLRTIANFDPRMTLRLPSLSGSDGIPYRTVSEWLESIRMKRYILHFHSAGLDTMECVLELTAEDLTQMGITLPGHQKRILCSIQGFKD

[11] = target: T2, Protein kinase C zeta type (Homo sapiens) (UniProt Q05513); experiment: Inhibition of human recombinant PKCz at 40 nM related to control ULK1
T2 sequence (whole entry): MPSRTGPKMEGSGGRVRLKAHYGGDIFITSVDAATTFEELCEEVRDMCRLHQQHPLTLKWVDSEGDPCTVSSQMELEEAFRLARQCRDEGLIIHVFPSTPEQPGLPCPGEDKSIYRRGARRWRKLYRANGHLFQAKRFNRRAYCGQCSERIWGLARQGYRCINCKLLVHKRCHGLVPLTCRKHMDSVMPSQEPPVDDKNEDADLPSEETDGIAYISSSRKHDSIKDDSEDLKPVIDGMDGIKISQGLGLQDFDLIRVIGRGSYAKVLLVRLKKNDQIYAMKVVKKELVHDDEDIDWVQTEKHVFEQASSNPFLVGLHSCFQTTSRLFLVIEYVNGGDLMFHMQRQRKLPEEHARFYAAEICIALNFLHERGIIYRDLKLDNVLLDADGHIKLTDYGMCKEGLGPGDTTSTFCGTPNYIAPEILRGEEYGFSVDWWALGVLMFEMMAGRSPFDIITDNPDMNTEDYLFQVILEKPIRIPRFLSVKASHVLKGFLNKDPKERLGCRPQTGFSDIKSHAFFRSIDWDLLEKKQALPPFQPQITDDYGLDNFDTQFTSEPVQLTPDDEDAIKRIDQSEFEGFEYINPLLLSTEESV

[12] = target: T3, Serine/threonine-protein kinase Sgk3 (Homo sapiens) (UniProt Q96BR1); experiment: Inhibition of human recombinant SGK3 at 40 nM related to control ULK1
T3 sequence (whole entry): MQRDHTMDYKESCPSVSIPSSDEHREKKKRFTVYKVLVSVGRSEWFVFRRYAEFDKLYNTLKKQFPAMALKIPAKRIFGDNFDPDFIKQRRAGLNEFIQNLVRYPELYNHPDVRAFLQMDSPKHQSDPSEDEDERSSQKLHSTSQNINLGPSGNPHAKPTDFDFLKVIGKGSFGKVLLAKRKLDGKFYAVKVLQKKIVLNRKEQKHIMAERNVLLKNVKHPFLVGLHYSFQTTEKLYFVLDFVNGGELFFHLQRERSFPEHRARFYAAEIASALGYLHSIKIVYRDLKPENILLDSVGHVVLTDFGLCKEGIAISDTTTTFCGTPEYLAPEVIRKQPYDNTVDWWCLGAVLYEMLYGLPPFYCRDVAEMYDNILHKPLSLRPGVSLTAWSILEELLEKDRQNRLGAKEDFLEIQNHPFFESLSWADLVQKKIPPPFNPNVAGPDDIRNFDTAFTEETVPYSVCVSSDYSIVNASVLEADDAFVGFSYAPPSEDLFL

Dual specificity mitogen-activated protein kinase kinase 1 (Homo sapiens), sequence (Q02750 whole entry): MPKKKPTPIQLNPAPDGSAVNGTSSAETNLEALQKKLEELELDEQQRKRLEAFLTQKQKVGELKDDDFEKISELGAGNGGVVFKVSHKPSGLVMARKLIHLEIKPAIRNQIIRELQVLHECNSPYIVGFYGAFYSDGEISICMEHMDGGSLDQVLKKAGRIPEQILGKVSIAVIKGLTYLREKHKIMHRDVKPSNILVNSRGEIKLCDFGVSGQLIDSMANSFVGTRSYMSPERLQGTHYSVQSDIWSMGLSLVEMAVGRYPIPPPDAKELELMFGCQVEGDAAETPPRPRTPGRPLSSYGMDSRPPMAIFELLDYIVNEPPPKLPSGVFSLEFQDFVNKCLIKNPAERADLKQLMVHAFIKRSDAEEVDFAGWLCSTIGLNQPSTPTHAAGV

CNC(=O)c1ccccc1Oc1nc(Nc2cc(OC)c(OC)c(OC)c2)ncc1Br
inhibition [1]: 0% | fold change (FC) [2]: 0 | fold change (FC) [3]: 0.66

CC(C)[C@H](NC(=O)c1cc(-c2cnn3cc(-c4ccc(OCCN5CCCCC5)cc4)cnc23)cs1)C(F)(F)F
inhibition [4]: 11% | inhibition [5]: 65% | inhibition [6]: 0% | inhibition [7]: 0% | inhibition [8]: 0%

O=C(N[C@@H](C1CC1)C(F)(F)F)c1cc(-c2cnn3cc(-c4ccc(F)cc4)cnc23)cs1
inhibition [9]: 0% | fold change (FC) [10]: 0 | fold change (FC) [11]: 0 | fold change (FC) [12]: 0

From ChEMBL document CHEMBL5653631, “A Potent and Selective ULK1 Inhibitor Suppresses Autophagy and Sensitizes Cancer Cells to Nutrient Stress” (iScience, 2018)
